Source: ChEMBL document CHEMBL3259762, “Synthesis of novel 1,2,3-triazole derivatives of isoniazid and their in vitro and in vivo antimycobacterial activity evaluation” (Eur J Med Chem, 2014)
Converted amounts (≈) assume the structure as drawn. The source made the active and inactive calls. The rule behind the calls is not given here.

How the values were obtained:
[1] = tested on: Mycobacterium tuberculosis; experiment: Antimycobacterial activity against Mycobacterium tuberculosis H37Rv ATCC 27294 after 14 days by microscopy; format: functional; settings: H37Rv ATCC 27294, 336 h
In short: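 2-fold serial dilutions of compounds (from DMSO stocks), 50 to 0.195 µM final, in 7H9 broth with 0.05% Tween 80, 0.2% glycerol and ADS. Inoculum is a culture grown to A600 0.2 and diluted 1:1000. Incubated at 37 C for 14 days. MIC99 (99% growth inhibition) read macroscopically with an inverted plate reader. Done in triplicate.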

THP-1 = experiment: Cytotoxicity against human THP1 cells; format: cell-based
[2] = tested on: Mycobacterium tuberculosis; experiment: Antimycobacterial activity against Mycobacterium tuberculosis H37Rv ATCC 27294 infected in Balb/c mouse assessed as reduction in bacterial load in spleen at 100 mg/kg, po qd administered five days in a week starting 2 weeks post challenge measured after 6 weeks relative to untreated control; format: functional
In short: (§1)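 Balb/c mice of either sex (25-30 g) infected by aerosol in an inhalation chamber, about 1000 bacilli/lung. Oral gavage once daily, 5 days/week, starting 2 weeks post-infection. DMSO and untreated groups as controls. N = 5/group, killed at 3, 6 and 10 weeks of therapy. Lung or spleen homogenates in saline plated in duplicate on 7H11 agar, 37 C for 3–4 weeks. Read-out is log10 CFU/organ.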

[3] = tested on: Mycobacterium tuberculosis; experiment: Antimycobacterial activity against Mycobacterium tuberculosis H37Rv ATCC 27294 infected in Balb/c mouse assessed as reduction in bacterial load in lung at 100 mg/kg, po qd administered five days in a week starting 2 weeks post challenge measured after 10 weeks relative to untreated control; format: functional; in short: as §1
[4] = tested on: Mycobacterium tuberculosis; experiment: Antimycobacterial activity against Mycobacterium tuberculosis H37Rv ATCC 27294 infected in Balb/c mouse assessed as reduction in bacterial load in spleen at 100 mg/kg, po qd administered five days in a week starting 2 weeks post challenge measured after 10 weeks relative to untreated control; format: functional; in short: as §1
[5] = tested on: Mycobacterium tuberculosis; experiment: Antimycobacterial activity against Mycobacterium tuberculosis H37Rv ATCC 27294 infected in Balb/c mouse assessed as reduction in bacterial load in lung at 100 mg/kg, po qd administered five days in a week starting 2 weeks post challenge measured after 3 weeks relative to untreated control; format: functional; in short: as §1
[6] = tested on: Mycobacterium tuberculosis; experiment: Antimycobacterial activity against Mycobacterium tuberculosis H37Rv ATCC 27294 infected in Balb/c mouse assessed as reduction in bacterial load in lung at 100 mg/kg, po qd administered five days in a week starting 2 weeks post challenge measured after 6 weeks relative to untreated control; format: functional; in short: as §1
[7] = tested on: Mycobacterium tuberculosis; experiment: Antimycobacterial activity against Mycobacterium tuberculosis H37Rv ATCC 27294 infected in Balb/c mouse assessed as reduction in bacterial load in spleen at 100 mg/kg, po qd administered five days in a week starting 2 weeks post challenge measured after 3 weeks relative to untreated control; format: functional; in short: as §1
[8] = tested on: Mycobacterium tuberculosis; experiment: Antimycobacterial activity against Mycobacterium tuberculosis H37Rv ATCC 27294 infected in Balb/c mouse assessed as reduction in bacterial load in lung at 100 mg/kg, po qd administered five days in a week starting 2 weeks post challenge measured after 3 weeks relative to DMSO-treated control; format: functional; in short: as §1
[9] = tested on: Mycobacterium tuberculosis; experiment: Antimycobacterial activity against Mycobacterium tuberculosis H37Rv ATCC 27294 infected in Balb/c mouse assessed as reduction in bacterial load in lung at 100 mg/kg, po qd administered five days in a week starting 2 weeks post challenge measured after 6 weeks relative to DMSO-treated control; format: functional; in short: as §1
[10] = tested on: Mycobacterium tuberculosis; experiment: Antimycobacterial activity against Mycobacterium tuberculosis H37Rv ATCC 27294 infected in Balb/c mouse assessed as reduction in bacterial load in lung at 100 mg/kg, po qd administered five days in a week starting 2 weeks post challenge measured after 10 weeks relative to DMSO-treated control; format: functional; in short: as §1
[11] = tested on: Mycobacterium tuberculosis; experiment: Antimycobacterial activity against Mycobacterium tuberculosis H37Rv ATCC 27294 infected in Balb/c mouse assessed as reduction in bacterial load in spleen at 100 mg/kg, po qd administered five days in a week starting 2 weeks post challenge measured after 3 weeks relative to DMSO-treated control; format: functional; in short: as §1
[12] = tested on: Mycobacterium tuberculosis; experiment: Antimycobacterial activity against Mycobacterium tuberculosis H37Rv ATCC 27294 infected in Balb/c mouse assessed as reduction in bacterial load in spleen at 100 mg/kg, po qd administered five days in a week starting 2 weeks post challenge measured after 6 weeks relative to DMSO-treated control; format: functional; in short: as §1
[13] = tested on: Mycobacterium tuberculosis; experiment: Antimycobacterial activity against Mycobacterium tuberculosis H37Rv ATCC 27294 infected in Balb/c mouse assessed as reduction in bacterial load in spleen at 100 mg/kg, po qd administered five days in a week starting 2 weeks post challenge measured after 10 weeks relative to DMSO-treated control; format: functional
[14] = tested on: Mycobacterium tuberculosis; experiment: Ratio of isoniazid MIC99 to compound MIC99 for Mycobacterium tuberculosis H37Rv ATCC 27294 after 14 days by microscopy; format: functional
[15] = tested on: Mycobacterium tuberculosis; experiment: Antimycobacterial activity against Mycobacterium tuberculosis H37Rv ATCC 27294 infected in Balb/c mouse assessed as reduction in bacterial load in lung at 25 mg/kg, po qd administered five days in a week starting 2 weeks post challenge measured after 3 to 10 weeks relative to untreated control; format: functional, organism-based; set-up: dose 25 mg/kg; in short: as §1
[16] = tested on: Mycobacterium tuberculosis; experiment: Antimycobacterial activity against Mycobacterium tuberculosis H37Rv ATCC 27294 infected in Balb/c mouse assessed as reduction in bacterial load in lung at 50 mg/kg, po qd administered five days in a week starting 2 weeks post challenge measured after 3 to 10 weeks relative to untreated control; format: functional, organism-based; set-up: dose 50 mg/kg; in short: as §1
[17] = tested on: Mycobacterium tuberculosis; experiment: Antimycobacterial activity against Mycobacterium tuberculosis H37Rv ATCC 27294 infected in Balb/c mouse assessed as reduction in bacterial load in spleen at 25 mg/kg, po qd administered five days in a week starting 2 weeks post challenge measured after 3 to 6 weeks relative to untreated control; format: functional, organism-based; set-up: dose 25 mg/kg; in short: as §1
[18] = tested on: Mycobacterium tuberculosis; experiment: Antimycobacterial activity against Mycobacterium tuberculosis H37Rv ATCC 27294 infected in Balb/c mouse assessed as reduction in bacterial load in spleen at 25 mg/kg, po qd administered five days in a week starting 2 weeks post challenge measured after 10 weeks relative to untreated control; format: functional; in short: as §1
[19] = tested on: Mycobacterium tuberculosis; experiment: Antimycobacterial activity against Mycobacterium tuberculosis H37Rv ATCC 27294 infected in Balb/c mouse assessed as reduction in bacterial load in spleen at 50 mg/kg, po qd administered five days in a week starting 2 weeks post challenge measured after 3 weeks relative to DMSO-treated control; format: functional; in short: as §1
[20] = tested on: Mycobacterium tuberculosis; experiment: Antimycobacterial activity against Mycobacterium tuberculosis H37Rv ATCC 27294 infected in Balb/c mouse assessed as reduction in bacterial load in spleen at 50 mg/kg, po qd administered five days in a week starting 2 weeks post challenge measured after 6 weeks relative to DMSO-treated control; format: functional; in short: as §1
[21] = tested on: Mycobacterium tuberculosis; experiment: Antimycobacterial activity against Mycobacterium tuberculosis H37Rv ATCC 27294 infected in Balb/c mouse assessed as reduction in bacterial load in spleen at 50 mg/kg, po qd administered five days in a week starting 2 weeks post challenge measured after 10 weeks relative to DMSO-treated control; format: functional; in short: as §1

Compound	MIC99 [1] [µM]	Activity (THP-1) [µM]	other results
CCCc1cn(CCCOc2ccc(/C=N/NC(=O)c3ccncc3)cc2)nn1	0.78 (≈ 0.306 µg/mL)	> 50	
CC(C)n1cc(COc2ccc(/C=N/NC(=O)c3ccncc3)cc2)nn1	0.78 (≈ 0.284 µg/mL)	> 50	
O=C(N/N=C/c1ccc(OCCn2cc(-c3ccccn3)nn2)cc1)c1ccncc1	0.39 (≈ 0.161 µg/mL)	> 50	
NNC(=O)c1ccncc1 [ISONIAZID]	0.39 (≈ 0.0535 µg/mL)		log10cfu [2]: 3.68; log10cfu [3]: 3.38; log10cfu [4]: 4; log10cfu [5]: 1.22; log10cfu [6]: 2.59; log10cfu [7]: 2.66
O=C(N/N=C/c1ccc(OCc2cn(Cc3ccccc3)nn2)cc1)c1ccncc1	0.78 (≈ 0.322 µg/mL)	> 50	
CCCCc1cn(CCCOc2ccc(/C=N/NC(=O)c3ccncc3)cc2)nn1	0.39 (≈ 0.159 µg/mL)	> 50	
O=C(N/N=C/c1ccc(OCCCn2cc(CO)nn2)cc1)c1ccncc1	0.78 (≈ 0.297 µg/mL)	> 50	
O=C(N/N=C/c1ccc(OCCn2cc(COc3ccccc3)nn2)cc1)c1ccncc1	0.39 (≈ 0.173 µg/mL)	> 50	
CCCCc1cn(CCOc2ccc(/C=N/NC(=O)c3ccncc3)cc2)nn1	0.78 (≈ 0.306 µg/mL)	> 50	
O=C(N/N=C/c1ccc(OCCn2cc(COc3ccc(Cl)cc3)nn2)cc1)c1ccncc1	0.195 (≈ 0.093 µg/mL)	> 50	log10cfu [8]: 0.02; log10cfu [9]: 0.82; log10cfu [10]: 0.91; log10cfu [11]: 1.46; log10cfu [12]: 2.58; log10cfu [13]: 2.58; Ratio [14]: 2; Activity [15]: inactive; Activity [16]: inactive; Activity [17]: inactive; log10cfu [18]: 1.5; log10cfu [19]: 1.08; log10cfu [20]: 2.15; log10cfu [21]: 3.31
O=C(N/N=C/c1ccc(OCCn2cc(CO)nn2)cc1)c1ccncc1	0.78 (≈ 0.286 µg/mL)	> 50	
O=C(N/N=C/c1ccc(OCCn2cc(-c3ccccc3)nn2)cc1)c1ccncc1	0.39 (≈ 0.161 µg/mL)	> 50	
O=C(N/N=C/c1ccc(OCCCn2cc(COc3ccc(Cl)cc3)nn2)cc1)c1ccncc1	0.78 (≈ 0.383 µg/mL)	> 50	
CO[C@H]1/C=C/O[C@@]2(C)Oc3c(C)c(O)c4c(O)c(c(/C=N/N5CCN(C)CC5)c(O)c4c3C2=O)NC(=O)/C(C)=C\C=C\[C@H](C)[C@H](O)[C@@H](C)[C@@H](O)[C@@H](C)[C@H](OC(C)=O)[C@@H]1C [RIFAMPIN]			log10cfu [8]: 1.93; log10cfu [9]: 2.8; log10cfu [10]: 6.14; log10cfu [11]: 1.76; log10cfu [12]: 3.31
Cc1ccc(OCc2cn(CCCOc3ccc(/C=N/NC(=O)c4ccncc4)cc3)nn2)cc1	0.78 (≈ 0.367 µg/mL)	> 50	
O=C(N/N=C/c1ccc(OCCn2cc(C3(O)CCCCC3)nn2)cc1)c1ccncc1	0.39 (≈ 0.169 µg/mL)	> 50	
CCC(=O)OCc1cn(CCCOc2ccc(/C=N/NC(=O)c3ccncc3)cc2)nn1	0.78 (≈ 0.34 µg/mL)	> 50	
CCCCCn1cc(COc2ccc(/C=N/NC(=O)c3ccncc3)cc2)nn1	0.39 (≈ 0.153 µg/mL)	> 50	
CCCn1cc(COc2ccc(/C=N/NC(=O)c3ccncc3)cc2)nn1	0.78 (≈ 0.284 µg/mL)	> 50	
CCC(=O)OCc1cn(CCOc2ccc(/C=N/NC(=O)c3ccncc3)cc2)nn1	0.78 (≈ 0.33 µg/mL)	> 50	
Cc1ccc(OCc2cn(CCOc3ccc(/C=N/NC(=O)c4ccncc4)cc3)nn2)cc1	0.39 (≈ 0.178 µg/mL)	> 50	
O=C(N/N=C/c1ccc(OCCCn2cc(COc3ccccc3)nn2)cc1)c1ccncc1	0.39 (≈ 0.178 µg/mL)	> 50	
O=C(N/N=C/c1ccc(OCCCn2cc(C3(O)CCCCC3)nn2)cc1)c1ccncc1	0.78 (≈ 0.35 µg/mL)	> 50	
CCCCn1cc(COc2ccc(/C=N/NC(=O)c3ccncc3)cc2)nn1	0.39 (≈ 0.148 µg/mL)	> 50	
